# Laboratory results as given in ChEMBL document CHEMBL4765357, “Development of small-molecule inhibitors of fatty acyl-AMP and fatty acyl-CoA ligases in Mycobacterium tuberculosis” (Eur J Med Chem, 2020).
# Key:
# [1] = tested on: Mycobacterium tuberculosis; assay: Antimycobacterial activity against Mycobacterium tuberculosis H37Rv ATCC 27294 assessed as inhibition of bacterial growth under GAST medium condition after 7 to 14 days by broth microdilution method; assay type: functional; conditions: time 7-14 day
# Procedure, shortened: (§1)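 Mtb H37Rv ATCC 27294 by broth microdilution in GAST or 7H9 base with 5 g/L BSA fraction V, 0.8 g/L NaCl and 0.05% tyloxapol. Carbon source was 20 mM glycerol/10 mM glucose or 0.05 mM sodium palmitate. Compounds came from DMSO stocks with DMSO-only controls. Inoculum was 10⁴-10⁵ cells; growth was read at 7 and 14 days. MIC is the concentration giving >99% growth inhibition; runs were in triplicate.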
# [2] = molecular target: T1, Medium/long-chain-fatty-acid--CoA/3-oxocholest-4-en-26-oate--CoA ligase (Mycobacterium tuberculosis, UniProt P9WQ51); assay: Inhibition of Mycobacterium tuberculosis H37Rv FACL19 Spectra expressed in Escherichia coli BL21(DE3) cells assessed as cleavage of MEsG by spectroscopic analysis; conditions: read-out: Ki(app)
# T1 sequence (P9WQ51 whole entry): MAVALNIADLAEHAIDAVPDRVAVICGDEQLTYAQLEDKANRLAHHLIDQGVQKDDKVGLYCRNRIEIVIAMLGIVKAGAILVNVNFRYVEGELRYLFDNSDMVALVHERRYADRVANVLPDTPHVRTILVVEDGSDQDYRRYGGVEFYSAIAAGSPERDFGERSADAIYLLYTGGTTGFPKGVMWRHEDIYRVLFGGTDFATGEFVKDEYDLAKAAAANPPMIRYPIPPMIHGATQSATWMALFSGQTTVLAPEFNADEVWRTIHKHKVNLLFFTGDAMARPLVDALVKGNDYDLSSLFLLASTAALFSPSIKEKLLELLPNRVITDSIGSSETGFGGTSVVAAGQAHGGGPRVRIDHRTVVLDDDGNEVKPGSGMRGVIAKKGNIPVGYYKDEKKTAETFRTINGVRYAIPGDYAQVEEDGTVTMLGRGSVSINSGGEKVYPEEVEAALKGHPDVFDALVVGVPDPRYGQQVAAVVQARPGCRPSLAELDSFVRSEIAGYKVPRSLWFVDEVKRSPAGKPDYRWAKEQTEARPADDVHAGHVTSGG
# Procedure, shortened: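 FACL19 (0.167 μM) with 250 μM dodecanoic acid in a coupled MesG assay with pyrophosphatase and nucleoside phosphorylase. Buffer was 50 mM Tris·HCl pH 8.0 with 2.5 mM ATP, 5 mM MgCl₂, 0.5 mM DTT and 150 mM hydroxylamine. Apparent Ki came from a Morrison tight-binding fit.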
# [3] = molecular target: T2, Long-chain-fatty-acid--AMP ligase FadD28 (Mycobacterium tuberculosis, UniProt P9WQ59); assay: Inhibition of Mycobacterium tuberculosis H37Rv FAAL28 Spectra expressed in Escherichia coli BL21(DE3) cells assessed as cleavage of MEsG by spectroscopic analysis; conditions: read-out: Ki(app)
# T2 sequence (P9WQ59 whole entry): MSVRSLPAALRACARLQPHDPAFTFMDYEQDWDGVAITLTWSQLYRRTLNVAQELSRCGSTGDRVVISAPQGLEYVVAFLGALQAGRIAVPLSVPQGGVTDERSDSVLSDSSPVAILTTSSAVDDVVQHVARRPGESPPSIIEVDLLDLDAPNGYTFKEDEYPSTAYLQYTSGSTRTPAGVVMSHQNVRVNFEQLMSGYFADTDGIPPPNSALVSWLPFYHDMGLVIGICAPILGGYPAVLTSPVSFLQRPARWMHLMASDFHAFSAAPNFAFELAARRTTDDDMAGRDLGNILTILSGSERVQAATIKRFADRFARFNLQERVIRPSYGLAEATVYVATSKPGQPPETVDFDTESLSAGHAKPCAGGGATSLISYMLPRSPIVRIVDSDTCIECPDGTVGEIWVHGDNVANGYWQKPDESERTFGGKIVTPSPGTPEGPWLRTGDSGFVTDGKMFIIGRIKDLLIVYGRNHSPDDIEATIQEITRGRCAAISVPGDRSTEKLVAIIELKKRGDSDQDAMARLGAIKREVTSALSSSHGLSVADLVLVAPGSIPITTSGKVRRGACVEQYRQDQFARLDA
# Procedure, shortened: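 Coupled continuous assay with pyrophosphatase (0.04 U) and nucleoside phosphorylase (0.1 U), using 0.45 μM FAAL28 and 33 μM tetradecanoic acid. Buffer was 50 mM Tris·HCl pH 8.0 with 2.5 mM ATP, 5 mM MgCl₂, 0.5 mM DTT, 150 mM hydroxylamine and 0.2 mM MesG. Apparent Ki came from a Morrison equation fit.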
# [4] = tested on: Mycobacterium tuberculosis; assay: Antimycobacterial activity against Mycobacterium tuberculosis H37Rv ATCC 27294 assessed as inhibition of bacterial growth under 7H9 medium condition after 7 to 14 days in presence of palmitate by broth microdilution method; assay type: functional; conditions: time 7-14 day; procedure, shortened: as §1
# [5] = tested on: Vero; assay: Cytotoxicity against African green monkey Vero cells assessed as reduction in cell viability after 72 hrs by MTT assay; assay type: cell-based; conditions: Chlorocebus sabaeus
# Procedure, shortened: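 Vero cells were seeded at (2.5–5.0) × 10⁴ per well in MEM with 5% FBS and penicillin/streptomycin. Compounds were added from 20 mM DMSO stocks to a final 100 μM. Controls were 0.5% and 50% DMSO, all in triplicate. After 72 h at 37 °C in 5% CO₂, cells got 1 mg/mL MTT for 3 h. Formazan was dissolved in isopropanol and read at 570/650 nm, with viability expressed relative to DMSO control.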
# [6] = tested on: Mycobacterium tuberculosis; assay: Antimycobacterial activity against Mycobacterium tuberculosis H37Rv ATCC 27294 assessed as inhibition of bacterial growth under 7H9 medium condition after 7 to 14 days by broth microdilution method; assay type: functional; conditions: time 7-14 day; procedure, shortened: as §1
SMILES,MIC [1] [µM],Ki [2] [µM],Ki [3] [µM],MIC [4] [µM],IC50 [5] [µM],MIC [6] [µM]
Nc1ncnc2c1ncn2[C@@H]1O[C@H](COS(=O)(=O)NC(=O)CCCCCCCCCCOc2ccc3ccccc3c2)[C@@H](O)[C@H]1O,> 50,20.4,1.88,,,
Nc1ncnc2c1ncn2[C@@H]1O[C@H](COS(=O)(=O)NCCCCCCCCCCCOc2ccccc2)[C@@H](O)[C@H]1O,> 50,> 100,> 100,,,
Nc1ncnc2c1ncn2[C@@H]1O[C@H](COS(=O)(=O)NC(=O)CCCCCCCCCCCOc2ccccc2)[C@@H](O)[C@H]1O,12.5,> 100,2.6,,,
Nc1ncnc2c1ncn2[C@@H]1O[C@H](COS(=O)(=O)NC(=O)CCCCCCCCCCOc2ccc(Br)cc2)[C@@H](O)[C@H]1O,> 50,10.4,4,,,
[N-]=[N+]=NCCCCCCCCCCCC(=O)NS(=O)(=O)OC[C@H]1O[C@@H](n2cnc3c(N)ncnc32)[C@H](O)[C@@H]1O,0.19,> 100,28.5,25,5.6,12.5
CCCCOCCOCCOCC(=O)NS(=O)(=O)OC[C@H]1O[C@@H](n2cnc3c(N)ncnc32)[C@H](O)[C@@H]1O,6.25,> 100,> 100,> 100,16,> 100
Nc1ncnc2c1ncn2[C@@H]1O[C@H](CNS(=O)(=O)NC(=O)CCCCCCCCCCOc2ccccc2)[C@@H](O)[C@H]1O,1.56,> 100,3.1,,,
Nc1ncnc2c1ncn2[C@@H]1O[C@H](COS(=O)(=O)NC(=O)CCCCCCCCCCOc2ccc(C(F)(F)F)cc2)[C@@H](O)[C@H]1O,25,34.4,15.6,,,
COc1cccc(OCCCCCCCCCCC(=O)NS(=O)(=O)OC[C@H]2O[C@@H](n3cnc4c(N)ncnc43)[C@H](O)[C@@H]2O)c1,25,> 100,1.7,,,
Nc1ncnc2c1ncn2[C@@H]1O[C@H](COS(=O)(=O)NC(=O)CCCCCCCCCCOc2ccc(F)cc2)[C@@H](O)[C@H]1O,12.5,11.4,0.3,,,
Nc1ncnc2c1ncn2[C@@H]1O[C@H](COS(=O)(=O)NC(=O)CCCCCCCCCCNc2ccccc2)[C@@H](O)[C@H]1O,12.5,63.4,7.3,,,
COc1ccccc1OCCCCCCCCCCC(=O)NS(=O)(=O)OC[C@H]1O[C@@H](n2cnc3c(N)ncnc32)[C@H](O)[C@@H]1O,> 50,> 100,> 100,,,
Nc1ncnc2c1ncn2[C@@H]1O[C@H](COS(=O)(=O)NC(=O)CCCCCCCCCCOc2ccccc2Cl)[C@@H](O)[C@H]1O,> 50,> 100,3.6,,,
Nc1ncnc2c1ncn2[C@@H]1O[C@H](COS(=O)(=O)NC(=O)CCCCCCCCCCOc2ccc(Cl)cc2)[C@@H](O)[C@H]1O,6.25,13.7,2.2,,,
Nc1ncnc2c1ncn2[C@@H]1O[C@H](COS(=O)(=O)NC(=O)CCCCCCCCCOc2ccccc2)[C@@H](O)[C@H]1O,50,> 100,6.7,,,
Nc1ncnc2c1ncn2[C@@H]1O[C@H](COS(=O)(=O)NC(=O)CCCCCCCCCCOc2cccc3ccccc23)[C@@H](O)[C@H]1O,> 50,9.64,25.2,,,
CCCCCCCCCCCCCCCC(=O)NS(=O)(=O)OC[C@H]1O[C@@H](n2cnc3c(N)ncnc32)[C@H](O)[C@@H]1O,6.25,,1,> 100,0.3,100
COc1ccc(OCCCCCCCCCCC(=O)NS(=O)(=O)OC[C@H]2O[C@@H](n3cnc4c(N)ncnc43)[C@H](O)[C@@H]2O)cc1,> 50,> 100,6.6,,,
CCCCCCCCCCCCCCCCCCCC(=O)NS(=O)(=O)OC[C@H]1O[C@@H](n2cnc3c(N)ncnc32)[C@H](O)[C@@H]1O,> 100,,,> 100,0.1,> 100
Nc1ncnc2c1ncn2[C@@H]1O[C@H](COS(=O)(=O)NC(=O)CCCCCCCCCCOc2cccc(C(F)(F)F)c2)[C@@H](O)[C@H]1O,25,13.5,4.4,,,
Nc1ncnc2c1ncn2[C@@H]1O[C@H](COS(=O)(=O)NC(=O)CCCCCCCCCCOc2ccccc2F)[C@@H](O)[C@H]1O,> 50,> 100,1.5,,,
Nc1ncnc2c1ncn2[C@@H]1O[C@H](COS(=O)(=O)NC(=O)CCCCCCCCCCOc2cccc(Cl)c2)[C@@H](O)[C@H]1O,25,26.4,0.5,,,
Nc1ncnc2c1ncn2[C@@H]1O[C@H](COS(=O)(=O)NC(=O)CCCCCCCCCCSc2ccccc2)[C@@H](O)[C@H]1O,> 50,41.6,6.3,,,
Nc1ncnc2c1ncn2[C@@H]1O[C@H](COS(=O)(=O)NC(=O)CCCCCCCCCCOc2ccccc2C(F)(F)F)[C@@H](O)[C@H]1O,> 50,28.5,1.3,,,
Nc1ncnc2c1ncn2[C@@H]1O[C@H](CNS(=O)(=O)OCCCCCCCCCCCOc2ccccc2)[C@@H](O)[C@H]1O,> 50,> 100,> 100,,,
Nc1ncnc2c1ncn2[C@@H]1O[C@H](COS(=O)(=O)NC(=O)CCCCCCCCCCOc2cccc(F)c2)[C@@H](O)[C@H]1O,25,7.3,1.6,,,
